Experimental data taken from ChEMBL document CHEMBL1130075, “(2-Methyl-5-(methylsulfonyl)benzoyl)guanidine Na+/H+ antiporter inhibitors” (J Med Chem, 1997).

target: Sodium/hydrogen exchanger (Oryctolagus cuniculus, UniProt P23791+P50482+P26432); test: Inhibition of 5-N-(ethyl isopropyl)-amiloride[EIPA]-sensitive Na+ uptake into acidified rabbit erythrocytes.; assay type: functional
Procedure, shortened: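 Rabbit blood (heparinized) red cells, washed, acidified in pH 6.2 KCl buffer with ouabain, 10 min 37 °C; internal pH clamped with 200 μM DIDS and 1 mM acetazolamide, 30 min 37 °C. Uptake 5 min at 37 °C in pH 8.0 buffer with 10 mM NaCl plus ²²Na tracer, 1% DMSO. Triplicates; counts with 10 μM EIPA subtracted; IC50 by nonlinear fit.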

Row | Structure (SMILES) | IC50
1 | Cc1cc(N)c(S(C)(=O)=O)cc1C(=O)N=C(N)N | 16 nM
2 | CCOc1cc(C)c(C(=O)N=C(N)N)cc1S(C)(=O)=O | 19 nM
3 | CCc1cc(C)c(C(=O)N=C(N)N)cc1S(C)(=O)=O | 4.8 nM
4 | Cc1cc(N2CCCC(O)C2)c(S(C)(=O)=O)cc1C(=O)N=C(N)N (stereo unspecified) | 30 nM
5 | Cc1cc(-c2ccc(Cl)cc2)c(S(C)(=O)=O)cc1C(=O)N=C(N)N | 45 nM
6 | Cc1cc(-n2ccnc2)c(S(C)(=O)=O)cc1C(=O)N=C(N)N | 23 nM
